ChEMBL document CHEMBL4819106, “Aminopyrazole based CDK9 PROTAC sensitizes pancreatic cancer cells to venetoclax” (Bioorg Med Chem Lett, 2021)
Calls of active or inactive are those of the source. The rule behind the calls is not given here.

Columns and labels:
MIA PaCa-2 [1] = test: Antiproliferative activity against human MIA PaCa-2 cells assessed as sensitizing activity by measuring combination index at ED50 measured after 3 days in presence of ABT- 199 by Prestoblue assay; format: functional; settings: time 3 day
In short: (§1)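 MiaPaCa2 cells were treated for 3 days with the CDK9 degrader and a Bcl2-family inhibitor (ABT-263, ABT-199 or WEHI-539), singly and combined. Viability was read by PrestoBlue. Combination index values were calculated with CalcuSyn at effective doses ED50, ED75 and ED90.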

MIA PaCa-2 [2] = test: Antiproliferative activity against human MIA PaCa-2 cells assessed as sensitizing activity by measuring combination index at ED90 measured after 3 days in presence of ABT- 263 by Prestoblue assay; format: functional; settings: time 3 day; in short: as §1
MIA PaCa-2 [3] = test: Antiproliferative activity against human MIA PaCa-2 cells assessed as sensitizing activity by measuring combination index at ED75 measured after 3 days in presence of ABT- 263 by Prestoblue assay; format: functional; settings: time 3 day; in short: as §1
MIA PaCa-2 [4] = test: Antiproliferative activity against human MIA PaCa-2 cells assessed as sensitizing activity by measuring combination index at ED50 measured after 3 days in presence of ABT- 263 by Prestoblue assay; format: functional; settings: time 3 day; in short: as §1
[5] = molecular target: T1, Protein cereblon/Cyclin-dependent kinase 9 (Homo sapiens, UniProt P50750+Q96SW2); test: Protac activity at CDK9/CRBN in human HEK293 cells assessed as degradation of CDK9 incubated for 24 hrs by Western blot analysis; format: cell-based
In short: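 HEK293 cells were treated with increasing concentrations (0.01–10 μM) for 24 hr. Lysates were analysed by western blot for CDK9 degradation.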

[6] = molecular target: T1, Protein cereblon/Cyclin-dependent kinase 9; test: Protac activity at CDK9/CRBN in human HEK293 cells assessed as degradation of CDK9 at 1 uM incubated for 24 hrs by Western blot analysis relative to control; format: cell-based
Target sequence in this assay (P50750 whole entry, looked up): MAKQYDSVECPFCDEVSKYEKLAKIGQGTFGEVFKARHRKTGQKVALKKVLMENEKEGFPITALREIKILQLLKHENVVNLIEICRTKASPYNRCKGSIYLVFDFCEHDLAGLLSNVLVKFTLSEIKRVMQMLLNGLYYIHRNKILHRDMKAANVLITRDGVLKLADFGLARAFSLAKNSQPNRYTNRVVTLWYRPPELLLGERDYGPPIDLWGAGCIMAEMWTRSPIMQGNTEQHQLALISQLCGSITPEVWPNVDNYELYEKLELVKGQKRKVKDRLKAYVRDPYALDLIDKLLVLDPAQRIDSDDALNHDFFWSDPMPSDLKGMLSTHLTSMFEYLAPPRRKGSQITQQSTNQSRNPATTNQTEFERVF
Target sequence in this assay (Q96SW2 whole entry, looked up): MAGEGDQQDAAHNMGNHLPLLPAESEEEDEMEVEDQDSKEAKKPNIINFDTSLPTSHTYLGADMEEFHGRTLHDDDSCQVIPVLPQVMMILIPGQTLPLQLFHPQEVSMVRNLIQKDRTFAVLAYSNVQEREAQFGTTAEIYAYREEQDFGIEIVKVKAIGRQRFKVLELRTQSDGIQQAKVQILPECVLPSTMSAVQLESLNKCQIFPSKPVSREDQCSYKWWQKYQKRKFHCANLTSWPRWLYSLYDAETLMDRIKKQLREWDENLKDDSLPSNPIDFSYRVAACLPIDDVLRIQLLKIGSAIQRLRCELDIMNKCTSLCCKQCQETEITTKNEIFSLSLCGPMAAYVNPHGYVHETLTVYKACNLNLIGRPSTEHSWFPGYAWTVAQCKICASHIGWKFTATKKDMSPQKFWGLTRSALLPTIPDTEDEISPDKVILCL

[7] = molecular target: CDK9/Cyclin K (Homo sapiens) (UniProt P50750+O75909); test: Protac activity at Cyclin K/CRBN in human HEK293 cells assessed as degradation of cyclin K at 0.01 to 10 uM incubated for 24 hrs by Western blot analysis; format: cell-based; settings: dose 0.01-10 µM
[8] = molecular target: T2, Protein cereblon/Cyclin-dependent kinase 12 (Homo sapiens) (UniProt Q9NYV4+Q96SW2); test: Protac activity at CDK12/CRBN in human HEK293 cells assessed as degradation of CDK12 at 0.01 to 10 uM incubated for 24 hrs by Western blot analysis; format: cell-based; settings: dose 0.01-10 µM
[9] = molecular target: T3, Protein cereblon/Cyclin-dependent kinase 8 (Homo sapiens) (UniProt P49336+Q96SW2); test: Protac activity at CDK8/CRBN in human HEK293 cells assessed as degradation of CDK8 at 0.01 to 10 uM incubated for 24 hrs by Western blot analysis; format: cell-based; settings: dose 0.01-10 µM
[10] = molecular target: T4, Protein cereblon/Cyclin-dependent kinase 7 (Homo sapiens) (UniProt P50613+Q96SW2); test: Protac activity at CDK7/CRBN in human HEK293 cells assessed as degradation of CDK7 at 0.01 to 10 uM incubated for 24 hrs by Western blot analysis; format: cell-based; settings: dose 0.01-10 µM
[11] = molecular target: T5, Protein cereblon/Cyclin-dependent kinase 6 (Homo sapiens) (UniProt Q00534+Q96SW2); test: Protac activity at CDK6/CRBN in human HEK293 cells assessed as degradation of CDK6 at 0.01 to 10 uM incubated for 24 hrs by Western blot analysis; format: cell-based; settings: dose 0.01-10 µM
[12] = molecular target: T6, Protein cereblon/Cyclin-dependent kinase 5 (Homo sapiens) (UniProt Q00535+Q96SW2); test: Protac activity at CDK5/CRBN in human HEK293 cells assessed as degradation of CDK5 at 0.01 to 10 uM incubated for 24 hrs by Western blot analysis; format: cell-based; settings: dose 0.01-10 µM
[13] = molecular target: T7, Protein cereblon/Cyclin-dependent kinase 4 (Homo sapiens) (UniProt P11802+Q96SW2); test: Protac activity at CDK4/CRBN in human HEK293 cells assessed as degradation of CDK4 at 0.01 to 10 uM incubated for 24 hrs by Western blot analysis; format: cell-based; settings: dose 0.01-10 µM
[14] = molecular target: T8, Protein cereblon/Cyclin-dependent kinase 2 (Homo sapiens) (UniProt P24941+Q96SW2); test: Protac activity at CDK2/CRBN in human HEK293 cells assessed as degradation of CDK2 at 0.01 to 10 uM incubated for 24 hrs by Western blot analysis; format: cell-based; settings: dose 0.01-10 µM
[15] = molecular target: T9, Protein cereblon/Cyclin-dependent kinase 1 (Homo sapiens) (UniProt P06493+Q96SW2); test: Protac activity at CDK1/CRBN in human HEK293 cells assessed as degradation of CDK1 at 0.01 to 10 uM incubated for 24 hrs by Western blot analysis; format: cell-based; settings: dose 0.01-10 µM
[16] = molecular target: T1, Protein cereblon/Cyclin-dependent kinase 9; test: Protac activity at CDK9/CRBN in human HEK293 cells assessed as degradation of CDK9 at 1 uM measured up to 24 hrs by Western blot analysis; format: cell-based; settings: time hrs <=24
In short: (§2)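 Time course in HEK293 cells at 1 μM degrader; lysates collected at indicated time points up to 24 h and probed by western blot for the various CDKs.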
Target sequence in this assay (P50750 whole entry, looked up): as the sequence (P50750 whole entry, looked up) above
Target sequence in this assay (Q96SW2 whole entry, looked up): as the sequence (Q96SW2 whole entry, looked up) above

[17] = molecular target: T2, Protein cereblon/Cyclin-dependent kinase 12 (Homo sapiens); test: Protac activity at CDK12/CRBN in human HEK293 cells assessed as degradation of CDK12 at 1 uM measured upto 24 hrs by Western blot analysis; format: cell-based; settings: time hrs <=24; in short: as §2
[18] = molecular target: T3, Protein cereblon/Cyclin-dependent kinase 8 (Homo sapiens); test: Protac activity at CDK8/CRBN in human HEK293 cells assessed as degradation of CDK8 at 1 uM measured upto 24 hrs by Western blot analysis; format: cell-based; settings: time hrs <=24; in short: as §2
[19] = molecular target: T4, Protein cereblon/Cyclin-dependent kinase 7 (Homo sapiens); test: Protac activity at CDK7/CRBN in human HEK293 cells assessed as degradation of CDK7 at 1 uM measured upto 24 hrs by Western blot analysis; format: cell-based; settings: time hrs <=24; in short: as §2
[20] = molecular target: T5, Protein cereblon/Cyclin-dependent kinase 6 (Homo sapiens); test: Protac activity at CDK6/CRBN in human HEK293 cells assessed as degradation of CDK6 at 1 uM measured upto 24 hrs by Western blot analysis; format: cell-based; settings: time hrs <=24; in short: as §2
[21] = molecular target: T6, Protein cereblon/Cyclin-dependent kinase 5 (Homo sapiens); test: Protac activity at CDK5/CRBN in human HEK293 cells assessed as degradation of CDK5 at 1 uM measured upto 24 hrs by Western blot analysis; format: cell-based; settings: time hrs <=24; in short: as §2
[22] = molecular target: T7, Protein cereblon/Cyclin-dependent kinase 4 (Homo sapiens); test: Protac activity at CDK4/CRBN in human HEK293 cells assessed as degradation of CDK4 at 1 uM measured upto 24 hrs by Western blot analysis; format: cell-based; settings: time hrs <=24; in short: as §2
[23] = molecular target: T8, Protein cereblon/Cyclin-dependent kinase 2 (Homo sapiens); test: Protac activity at CDK2/CRBN in human HEK293 cells assessed as degradation of CDK2 at 1 uM measured upto 24 hrs by Western blot analysis; format: cell-based; settings: time hrs <=24; in short: as §2
[24] = molecular target: T9, Protein cereblon/Cyclin-dependent kinase 1 (Homo sapiens); test: Protac activity at CDK1/CRBN in human HEK293 cells assessed as degradation of CDK1 at 1 uM measured upto 24 hrs by Western blot analysis; format: cell-based; settings: time hrs <=24; in short: as §2
[25] = molecular target: T10, Cyclin-dependent kinase 5 (Homo sapiens, UniProt Q00535); test: Inhibition of CDK5 (unknown origin)
[26] = molecular target: T11, Cyclin-dependent kinase 9 (Homo sapiens, UniProt P50750); test: Inhibition of CDK9 (unknown origin)
[27] = molecular target: T1, Protein cereblon/Cyclin-dependent kinase 9; test: Protac activity at CDK9/CRBN in human HEK293 cells assessed as degradation of CDK9 at 1 uM incubated for 24 hrs in presence of pomalidomide by Western blot analysis; format: cell-based
In short: (§3)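 Competition in HEK293 cells: 10 μM pomalidomide (CRBN ligand) alone or combined with 1 μM degrader for 24 h; lysates analysed by western blot.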
Target sequence in this assay (P50750 whole entry, looked up): as the sequence (P50750 whole entry, looked up) above
Target sequence in this assay (Q96SW2 whole entry, looked up): as the sequence (Q96SW2 whole entry, looked up) above

[28] = molecular target: T4, Protein cereblon/Cyclin-dependent kinase 7 (Homo sapiens); test: Protac activity at CDK7/CRBN in human HEK293 cells assessed as degradation of CDK7 at 10 uM incubated for 24 hrs in presence of pomalidomide by Western blot analysis; format: cell-based; in short: as §3
[29] = molecular target: Cyclin-dependent kinase 7 (Homo sapiens) (UniProt P50613); test: Inhibition of CDK7 in human HEK293 cells assessed as reduction in CDK7 level at 10 uM incubated for 24 hrs in presence of flavopiridol by Western blot analysis; format: cell-based
[30] = molecular target: T1, Protein cereblon/Cyclin-dependent kinase 9; test: Protac activity at CDK9/CRBN in human HEK293 cells assessed as degradation of CDK9 at 1 uM incubated for 24 hrs in presence of MG132 by Western blot analysis; format: cell-based
In short: (§4)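 HEK293 cells co-treated for 24 h with degrader and increasing concentrations of proteasome inhibitor MG132; lysates examined by western blot.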
Target sequence in this assay (P50750 whole entry, looked up): as the sequence (P50750 whole entry, looked up) above
Target sequence in this assay (Q96SW2 whole entry, looked up): as the sequence (Q96SW2 whole entry, looked up) above

[31] = molecular target: T9, Protein cereblon/Cyclin-dependent kinase 1 (Homo sapiens); test: Protac activity at CDK1/CRBN in human HEK293 cells assessed as degradation of CDK1 at 1 uM incubated for 24 hrs in presence of MG132 by Western blot analysis; format: cell-based; in short: as §4
[32] = molecular target: T2, Protein cereblon/Cyclin-dependent kinase 12 (Homo sapiens); test: Protac activity at CDK12/CRBN in human HEK293 cells assessed as degradation of CDK12 at 1 uM incubated for 24 hrs in presence of MG132 by Western blot analysis; format: cell-based; in short: as §4
MIA PaCa-2 [33] = test: Antiproliferative activity against human MIA PaCa-2 cells assessed as sensitizing activity by measuring combination index at ED75 measured after 3 days in presence of ABT- 199 by Prestoblue assay; format: functional; settings: time 3 day; in short: as §1
MIA PaCa-2 [34] = test: Antiproliferative activity against human MIA PaCa-2 cells assessed as sensitizing activity by measuring combination index at ED90 measured after 3 days in presence of ABT- 199 by Prestoblue assay; format: functional; settings: time 3 day; in short: as §1
MIA PaCa-2 [35] = test: Antiproliferative activity against human MIA PaCa-2 cells assessed as sensitizing activity by measuring combination index at ED50 measured after 3 days in presence of WEHI-539 by Prestoblue assay; format: functional; settings: time 3 day; in short: as §1
MIA PaCa-2 [36] = test: Antiproliferative activity against human MIA PaCa-2 cells assessed as sensitizing activity by measuring combination index at ED75 measured after 3 days in presence of WEHI-539 by Prestoblue assay; format: functional; settings: time 3 day; in short: as §1
MIA PaCa-2 [37] = test: Antiproliferative activity against human MIA PaCa-2 cells assessed as sensitizing activity by measuring combination index at ED90 measured after 3 days in presence of WEHI-539 by Prestoblue assay; format: functional; settings: time 3 day; in short: as §1
[38] = molecular target: T1, Protein cereblon/Cyclin-dependent kinase 9; test: Protac activity at CDK9/CRBN in human HEK293 cells assessed as degradation of CDK9 by Western blot analysis; format: cell-based; settings: TDE = time-dependent effect
Target sequence in this assay (P50750 whole entry, looked up): as the sequence (P50750 whole entry, looked up) above
Target sequence in this assay (Q96SW2 whole entry, looked up): as the sequence (Q96SW2 whole entry, looked up) above

[39] = molecular target: T1, Protein cereblon/Cyclin-dependent kinase 9; test: Protac activity at CDK9/CRBN in human MIA PaCa-2 cells assessed as degradation of CDK9; format: cell-based
Target sequence in this assay (P50750 whole entry, looked up): as the sequence (P50750 whole entry, looked up) above
Target sequence in this assay (Q96SW2 whole entry, looked up): as the sequence (Q96SW2 whole entry, looked up) above

[40] = molecular target: T1, Protein cereblon/Cyclin-dependent kinase 9; test: Protac activity at CDK9/CRBN in human SUIT-2 cells assessed as degradation of CDK9; format: cell-based
[41] = molecular target: T10, Cyclin-dependent kinase 5; test: Binding affinity to CDK5 (unknown origin)
[42] = molecular target: T11, Cyclin-dependent kinase 9; test: Binding affinity to CDK9 (unknown origin)
[43] = molecular target: T12, Cyclin-dependent kinase 2 (Homo sapiens, UniProt P24941)
[44] = molecular target: T12, Cyclin-dependent kinase 2; remark: listed apart in the source
[45] = molecular target: T11, Cyclin-dependent kinase 9; test: Inhibition of CDK9 in human HEK293 cells assessed as reduction in CDK9 level at 1 uM incubated for 8 hrs in presence of flavopiridol by Western blot analysis

T11 sequence (P50750 whole entry): as the sequence (P50750 whole entry, looked up) above
T4 sequence (P50613 whole entry, looked up): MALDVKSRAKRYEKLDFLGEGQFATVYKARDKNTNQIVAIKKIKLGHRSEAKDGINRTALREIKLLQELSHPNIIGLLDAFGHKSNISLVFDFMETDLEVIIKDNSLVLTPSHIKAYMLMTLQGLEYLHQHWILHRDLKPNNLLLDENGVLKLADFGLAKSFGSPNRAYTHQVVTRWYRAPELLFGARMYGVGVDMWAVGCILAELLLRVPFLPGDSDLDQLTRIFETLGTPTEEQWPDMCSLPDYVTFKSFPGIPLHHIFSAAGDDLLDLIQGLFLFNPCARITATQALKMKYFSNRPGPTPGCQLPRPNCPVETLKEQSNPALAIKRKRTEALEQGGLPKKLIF
T4 sequence (Q96SW2 whole entry, looked up): as the sequence (Q96SW2 whole entry, looked up) above
T9 sequence (P06493 whole entry, looked up): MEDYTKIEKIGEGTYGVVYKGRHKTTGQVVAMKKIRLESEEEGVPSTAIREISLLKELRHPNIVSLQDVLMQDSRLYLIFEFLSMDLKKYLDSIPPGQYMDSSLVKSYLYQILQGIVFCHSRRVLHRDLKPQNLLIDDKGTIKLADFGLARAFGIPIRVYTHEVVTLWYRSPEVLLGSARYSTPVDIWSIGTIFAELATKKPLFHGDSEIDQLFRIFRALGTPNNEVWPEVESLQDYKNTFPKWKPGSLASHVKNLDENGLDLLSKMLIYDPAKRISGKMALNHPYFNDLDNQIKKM
T9 sequence (Q96SW2 whole entry, looked up): as the sequence (Q96SW2 whole entry, looked up) above
T3 sequence (P49336 whole entry, looked up): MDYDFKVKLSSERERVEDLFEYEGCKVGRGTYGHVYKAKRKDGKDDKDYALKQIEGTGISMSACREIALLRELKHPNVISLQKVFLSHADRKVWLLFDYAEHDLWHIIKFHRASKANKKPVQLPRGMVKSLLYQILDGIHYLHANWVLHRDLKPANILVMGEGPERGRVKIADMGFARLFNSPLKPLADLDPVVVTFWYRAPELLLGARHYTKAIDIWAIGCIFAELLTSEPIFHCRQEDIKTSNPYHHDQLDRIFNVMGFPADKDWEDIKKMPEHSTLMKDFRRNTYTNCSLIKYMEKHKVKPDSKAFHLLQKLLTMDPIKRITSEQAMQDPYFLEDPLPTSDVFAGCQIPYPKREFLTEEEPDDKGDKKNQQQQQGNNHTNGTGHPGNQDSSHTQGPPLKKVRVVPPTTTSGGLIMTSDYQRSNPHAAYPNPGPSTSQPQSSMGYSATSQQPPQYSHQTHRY
T3 sequence (Q96SW2 whole entry, looked up): as the sequence (Q96SW2 whole entry, looked up) above
T6 sequence (Q00535 whole entry, looked up): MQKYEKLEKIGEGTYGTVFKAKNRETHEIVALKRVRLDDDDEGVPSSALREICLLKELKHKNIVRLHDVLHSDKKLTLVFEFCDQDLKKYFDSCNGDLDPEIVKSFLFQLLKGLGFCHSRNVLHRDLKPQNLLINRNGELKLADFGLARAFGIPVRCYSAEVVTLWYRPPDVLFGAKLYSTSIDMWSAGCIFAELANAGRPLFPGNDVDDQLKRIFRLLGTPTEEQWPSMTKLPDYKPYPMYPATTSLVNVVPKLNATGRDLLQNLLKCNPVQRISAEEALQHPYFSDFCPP
T6 sequence (Q96SW2 whole entry, looked up): as the sequence (Q96SW2 whole entry, looked up) above

Structure (SMILES): O=C(CCCOc1ccc(CC(=O)Nc2cc(C3CCC3)[nH]n2)cc1)NCCCCNc1cccc2c1C(=O)N(C1CCC(=O)NC1=O)C2=O (stereo unspecified)
- CI (MIA PaCa-2 [1]): 0.02
- CI (MIA PaCa-2 [2]): 0.1
- CI (MIA PaCa-2 [3]): 0.12
- CI (MIA PaCa-2 [4]): 0.16
- Activity [5]: Dose-Dependent Effect
- DC50 [5]: 0.158 µM
- Activity [6]: 100%
- Activity [7]: inactive
- Activity [8]: inactive
- Activity [9]: inactive
- Activity [10]: inactive
- Activity [11]: inactive
- Activity [12]: inactive
- Activity [13]: inactive
- Activity [14]: inactive
- Activity [15]: inactive
- Activity [16]: Active
- Activity [17]: inactive
- Activity [18]: inactive
- Activity [19]: inactive
- Activity [20]: inactive
- Activity [21]: inactive
- Activity [22]: inactive
- Activity [23]: inactive
- Activity [24]: inactive
- IC50 [25]: 0.007 µM
- IC50 [26]: 0.53 µM
- Activity [27]: inactive
- Activity [28]: inactive
- Activity [29]: inactive
- Activity [30]: inactive
- Activity [31]: inactive
- Activity [32]: inactive
- CI (MIA PaCa-2 [33]): 0.001
- CI (MIA PaCa-2 [34]): 0.001
- CI (MIA PaCa-2 [35]): 1
- CI (MIA PaCa-2 [36]): 0.6
- CI (MIA PaCa-2 [37]): 0.35
- Activity [38]: Tde
- Activity [39]: Active
- Activity [40]: Active
- Kd [41]: 0.815 µM
- Kd [42]: 1.05 µM
- IC50 [43]: 0.155 µM
- Kd [44]: 0.385 µM
- Activity [45]: inactive
